MrgX1 agonist – human MrgX1 receptor agonism, primary screen; Q96LB2; MrgX1-HEK293 cells, Fluo-4 calcium fluorescence, agonist mode; active compounds read high; B-score at 10 µM; actives 0.44% (n = 310,000);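 active means calcium response B-score plate-corrected fluorescence ratio at least 3 library SD, with starting fluorescence B-score inside 5 SD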
Target sequence (Q96LB2 whole entry, looked up): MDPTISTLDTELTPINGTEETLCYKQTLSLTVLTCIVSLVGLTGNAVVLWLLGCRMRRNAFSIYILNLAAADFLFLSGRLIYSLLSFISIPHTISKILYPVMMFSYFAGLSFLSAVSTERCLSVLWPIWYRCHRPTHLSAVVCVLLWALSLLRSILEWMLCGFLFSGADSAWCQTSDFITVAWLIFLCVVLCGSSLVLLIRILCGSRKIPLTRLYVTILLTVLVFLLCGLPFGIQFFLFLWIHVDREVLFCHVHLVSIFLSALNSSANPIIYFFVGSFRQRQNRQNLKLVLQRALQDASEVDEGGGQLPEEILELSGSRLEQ
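times = overnight plating, then 30 min 37 °C plus 30 min room-temperature dye loading | assay system = stable human MrgX1 HEK293 cell line | input = fifteen thousand cells per well | signal = kinetic calcium dye fluorescence, Fluo-4 NW | dosing = compound delivered in addition one of three | read-out = B-scored fluorescence response ratio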
MrgX1 allo act – human MrgX1 positive allosteric modulation, primary screen | Q96LB2 | MrgX1-HEK293, Fluo-4 calcium flux, FDSS; active compounds read high | B-score at 10 µM | actives 0.63% (n = 310,000) | AID 588675;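 active means plate-corrected calcium response at least 3 library SD above typical, normal starting fluorescence, not activating the receptor alone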;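 further: compound read alongside a low EC10 to EC30 dose of BAM8-22 agonist; peak minus trough fluorescence over baseline measured at the second addition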
RGS4 block – inhibitors of human RGS4. actives 0.45% (n = 310,000). P49798. HEK293 M3R/RGS4 inducible, Fluo-4 calcium flux; active compounds read high; triggered by carbachol at its EC20. AID 463165. B-score at 10 µM;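 active means B-score, a plate-corrected calcium signal, over three deviations above library mean, with baseline fluorescence within five deviations of library mean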;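 further: RGS4 expression induced by doxycycline in cells with stable M3 receptor; B-score is computed from the integrated fluorescence ratio over baseline after carbachol; higher B-score means a larger calcium signal and so more RGS4 inhibition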
MrgX1 antagonist – antagonists of human MrgX1 receptor. Q96LB2. MRGX1-HEK293 calcium flux, Fluo-4, BAM8-22 antagonism; active compounds read low. B-score at 10 µM. actives 1.3% (n = 310,000);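 active means calcium-response B-score plate-corrected more than 3 library SD below zero, starting fluorescence within 5 deviations, no agonist response on first addition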;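 further: peak minus trough fluorescence over baseline after final BAM8-22 challenge near maximal dose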
RGS4 pot – RGS4 potentiation or activation; HEK293 M3R/inducible RGS4, carbachol calcium flux Fluo4; active compounds read low; B-score at 10 µM; actives 0.92% (n = 310,000); AID 463111;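 active means B-score of the integrated calcium signal more than 4 SD below the library mean, with starting fluorescence not abnormally high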;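 further: negative B-score means reduced calcium response which marks RGS4 activation or potentiation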
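Detection: kinetic calcium fluorescence imaging with Fluo4-AM dye, 2 µM / Material: HEK293 cells with stable M3R and inducible RGS4 / Schedule: recording 10 s baseline at 1 Hz, 100 s post-agonist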
RGS4 inh valid – validation of RGS4 inhibitors. shares compounds with RGS4 block. HEK293 M3R/RGS4, carbachol calcium Fluo-4 fluorescence; carbachol added at its EC20; 0 = buffer wells, 100 = carbachol control. calcium response, % at 10 µM. actives 65% (n = 1,700). AID 492999;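 active means duplicate-averaged calcium response above the buffer-only control mean plus 5 SD of those controls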;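 further: integrated fluorescence ratio F max minus min over baseline F0; higher response in RGS4-induced cells means RGS4 inhibition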
M3R Ca ctr – checks RGS4 inhibitor effects in non-induced HEK293 M3R cells; actives 20% (n = 1,900); carbachol calcium Fluo-4; submaximal (EC20) carbachol stimulus; buffer wells 0%, carbachol control wells 100%; shares compounds with RGS4 block; activity (percent), % at 10 µM; call rule not given here;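 further: RGS4 induction absent so cells express M3R without RGS4; higher means more calcium signal and flags a non-specific hit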
M3R basal Ca ctr – second RGS4 inhibitor counter-screen in uninduced cells lacking carbachol; shares compounds with RGS4 block; HEK293 M3R/RGS4 non-induced, Fluo-4 calcium, no carbachol; normalised: buffer wells 0%, carbachol wells 100%; calcium response (agonist-mode artifact), % at 10 µM; actives 22% (n = 1,900);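 active means duplicate-averaged calcium rise in uninduced cells above buffer wells' mean plus 5 SD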
Active calls of the source: *; i = inactive; . = no result shown. Most compounds without a hit are left out; they make up all but 3.5% or so of the library.

SMILES | MrgX1 agonist | MrgX1 allo act | RGS4 block | MrgX1 antagonist | RGS4 pot | M3R Ca ctr | M3R basal Ca ctr | others
COc1ccc(/C=C2/C(=O)N(c3ccccc3)N=C2C)cc1OC | i | i | i | i | i | i | i | RGS4 inh valid=i
CCOC(=O)[C@@H]1[C@H]2COc3ccccc3[C@H]2N2C(=O)N(c3ccc(Cl)cc3)C(=O)[C@]12C | i | i | i | i | i | i | i | RGS4 inh valid=i
COC(=O)c1cc(C(=O)OC)cc(-n2c(C)cc(C(=O)COC(=O)CNS(=O)(=O)c3ccc(C)cc3)c2C)c1 | i | i | i | i | i | . | .
O=C(O)CSc1nc(-c2ccccc2)nc2c1oc1ccccc12 | i | i | i | i | i | i | i | RGS4 inh valid=i
Cn1c(CCNC(=O)c2ccco2)nc2cc(NC(=O)c3ccccc3)ccc21 | i | i | i | i | i | i | i | RGS4 inh valid=i
COc1ccc(N2C(=O)C(CN3CCN(C)CC3)C2c2ccccc2)cc1 (stereo not given) | i | i | i | i | i | . | .
Cc1cn2c(nc(=O)c3cccnc32)s1 | i | i | i | i | i | . | .
Cc1cc(N2CCOCC2)ccc1/C=C\[N+](=O)[O-] | 67* | i | 27* | i | i | 57%* | 75%* | RGS4 inh valid=98%*
COc1ccc(/C=C\C(=O)c2c(O)ccc3c(C)cc(=O)oc23)cc1 | i | i | i | i | i | i | i
CCCc1sc(N/N=C/c2ccccn2)nc1-c1ccc(Br)cc1 | i | i | i | i | i | i | i
CS(=O)(=O)N1CCC(C(=O)NCc2ccc(Cl)cc2Cl)CC1 | i | i | i | i | i | . | .
CC1=CCC2C(=O)N(c3ccccc3OC(=O)c3ccccc3F)C(=O)C2C1 (stereo not given) | i | i | i | i | i | . | .
O=C(O)C1C2CCC(O2)C1C(=O)NCc1ccc(Cl)cc1 (stereo not given) | i | i | i | i | i | . | .
COc1cc(OC)c(C(=O)NC23CC4CC(CC(C4)C2)C3)cc1OC | i | i | i | i | i | . | .
Cc1cccc(C(=O)Oc2ccc3ccc(O)cc3c2)c1 | i | i | i | i | i | . | .
Cc1ccc(C(=O)CC(=O)c2ccccc2)cc1 | i | i | i | i | i | . | .
C=CCN1C=C2C(=O)C(C)(OC(=O)c3ccco3)C(=O)C(C=C)=C2C=C1C1CC1 (stereo not given) | i | i | i | i | i | . | .
CCN(CC)Cc1c(C(=O)N2CCc3ccccc3C2)nc2ccc(Cl)cn12 | i | i | i | i | i | . | .
CCC(=O)Nc1ccc2c(c1)nc(CCNC(=O)c1ccco1)n2C | i | i | i | i | i | i | i
Oc1ccc2ccccc2c1/C=N/Nc1ccccc1 | i | i | i | i | i | . | .
O=c1c(O)c(-c2ccc(O)cc2)oc2cc(O)cc(O)c12 | i | i | i | i | i | i | i
O=C(CSc1nnnn1-c1cccc(Cl)c1)Nc1ccc2c(c1)CCC2 | i | i | i | i | i | . | .
Cc1ccc(-c2cc(-c3ccc(F)cc3)c(C#N)c(N)n2)o1 | 27* | i | i | i | i | i | i | RGS4 inh valid=i
Cc1c(C(=O)O)sc2nc3n(c(=O)c12)CCCCC3 | i | i | i | i | i | . | .
CCOc1ccc(CCNC(=O)CCCn2c(=O)c3cccn3c3cccnc32)cc1OCC | i | i | i | i | i | . | .
COc1ccc(-n2c(O)c(/C=C3\C=Nc4ccccc43)c(=O)[nH]c2=O)cc1 | . | . | i | . | i | . | .
COc1ccc2c(c1)Cc1sc(NC(C)=O)nc1-2 | i | i | i | i | i | . | .

Screening data as filed in PubChem BioAssay.
